KCNK9 block – human KCNK9 channel inhibition. Q9NPC2. HEK293 KCNK9, FluxOR thallium flux fluorescence; hits give low values. B-score at 10 µM. 310,000 tested, 1.2% active;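 active means ratio B-score over 3 SD below the library mean, with starting fluorescence within 5 SD of its mean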;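 further: negative B-score means less thallium flux so channel inhibition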
Kir21 inh – inhibitors of mouse Kir2.1 inward-rectifier potassium channel; P35561; HEK293-Kir2.1, FluxOR thallium flux fluorescence; hits give low values; B-score at 10 µM; 310,000 tested, 0.85% active;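 active means fluorescence ratio B-score at or below minus 3 SD of library scores, with starting-brightness B-score within 2 SD, cut at about -4.2 in these data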;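 further: channel flux triggered by added potassium and thallium sulfate stimulus; B-score of peak minus minimum fluorescence over baseline after thallium stimulus; more negative B-score means stronger Kir2.1 block with less thallium influx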
KCNQ1 inh – human KCNQ1 channel inhibition | CHO-K1 KCNQ1, FluxOR thallium flux fluorescence; hits give high values | B-score at 10 µM | 310,000 tested, 1.3% active | AID 2642;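 active means compounds whose thallium flux B-score, printed positive for inhibition, exceeds three library SD while starting fluorescence stays within three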;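 further: channel opened by potassium depolarization with thallium stimulus after 20 min compound exposure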
KCNQ1 act – potentiators or activators of human KCNQ1 potassium channel. B-score at 10 µM. P51787. 310,000 tested, 0.35% active. CHO-K1 KCNQ1, thallium flux FluxOR fluorescence; hits give high values. AID 2648;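 active means fluorescence ratio B-score, a plate-corrected score, at least three library SD, with initial intensity B-score within 5 SD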
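Test system: CHO-K1 cells stably expressing KCNQ1 / Medium: assay buffer / Also added: depolarizing K+/Tl+ stimulus, K2SO4 and Tl2SO4 each 12.5 mM in 5x stock / Incubation: 90 min dye loading and 20 min compound exposure, both at room temperature / Signal: thallium influx via FluxOR fluorescence, kinetic imaging / Evaluation: B score of baseline-normalized fluorescence ratio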
hERG protect – hERG (human) protection from proarrhythmic block | Q12809 | CHO-hERG, FluxOR thallium flux, dofetilide IC70 present | activation (rescue from dofetilide block), less the hit threshold, % at 10 µM | 310,000 tested, 0.51% active;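 active means activation above the mean of controls blocked by dofetilide plus 5 SD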;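 further: thallium influx through hERG after potassium depolarization seen as dye fluorescence rise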
KCNK3 block – human KCNK3 channel inhibition, primary screen | O14649 | CHO-KCNK3 thallium flux, FluxOR fluorescence; hits give low values | B-score at 10 µM | 340,000 tested, 0.84% active | AID 602410;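 active means B-score under library mean minus 4 SD, starting fluorescence ratio at most library mean plus 5 SD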;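 further: more negative B-score means stronger inhibition of thallium flux through KCNK3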
Target sequence (O14649 whole entry, looked up): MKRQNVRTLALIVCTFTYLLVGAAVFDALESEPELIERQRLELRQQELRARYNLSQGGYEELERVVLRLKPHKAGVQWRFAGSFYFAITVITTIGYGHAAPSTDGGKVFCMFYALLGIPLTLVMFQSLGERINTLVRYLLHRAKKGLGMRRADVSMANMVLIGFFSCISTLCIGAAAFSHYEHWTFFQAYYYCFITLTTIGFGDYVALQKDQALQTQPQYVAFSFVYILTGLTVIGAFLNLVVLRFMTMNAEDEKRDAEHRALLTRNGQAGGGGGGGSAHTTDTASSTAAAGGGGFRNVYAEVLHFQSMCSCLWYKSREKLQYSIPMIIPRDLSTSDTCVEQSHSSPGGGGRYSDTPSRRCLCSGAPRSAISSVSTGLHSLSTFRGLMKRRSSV
KCNK9 block conf – human KCNK9 inhibitor confirmation. HEK293 KCNK9 cells, FluxOR thallium flux fluorescence. shares compounds with KCNK9 block. 4,900 tested, 43% active. inhibition, % at 10 µM;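 active means thallium signal inhibited by more than 5 SD of the compound-free buffer control wells, on both duplicate plates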;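 further: 0% = assay buffer control wells without compound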
Kir21 sel – mouse Kir2.1 off-target activity of KCNK9 modulators. 4,900 tested, 4% active. Kir2.1 cells, FluxOR thallium flux fluorescence. shares compounds with KCNK9 block. inhibition, % at 10 µM;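 active means thallium signal drop more than 5 SD beyond the mean of the no-compound control wells, seen in both duplicate plates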;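 further: signal is fluorescence rise after thallium addition divided by baseline fluorescence; plate controls were assay buffer only for no effect and full block by chlorpromazine control for full effect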
HEK293 Tl ctr – non-induced cell nonspecific activity of KCNK9 modulators. shares compounds with KCNK9 block. non-induced KCNK9-HEK293, FluxOR thallium flux. inhibition, % at 10 µM. 4,900 tested, 40% active. AID 492997;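 active means thallium signal drop beyond 5 SD of the untreated control mean, on both duplicate plates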;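 further: plate controls were buffer only IC0 wells for no effect and SID17386958 at its maximal inhibitory level for full effect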
Starred values were filed as active, the others as inactive; i = inactive; / = no result given. The list is not random: actives were taken first. Their share in the collection is about 3.8%.

SMILES	KCNK9 block	Kir21 inh	KCNQ1 inh	KCNQ1 act	hERG protect	KCNK3 block	KCNK9 block conf	Kir21 sel	HEK293 Tl ctr
Clc1ccc(-c2ccc(-c3nn4c(-c5ccco5)nnc4s3)o2)cc1	-9.8*	0.29	i	i	-9	i	40%*	i	i
Cc1ccc(C(c2nnnn2C2CCCC2)N2c3ccccc3CC2C)cc1 (stereo not given)	-11*	-0.1	7*	i	-14	i	70%*	i	50%*
Cc1nn(Cc2ccccc2)c(Cl)c1C(=O)OCc1nnc(-c2ccc(Cl)cc2)o1	i	-0.6	i	i	-13	i	i	i	i
COc1ccc(C)cc1NC(=O)C(OC(=O)CNC(=O)c1cccc(F)c1)c1ccccc1 (stereo not given)	i	-0.13	i	i	-4	i	/	/	/
COc1ccc(/C=N/NC(=O)c2nc(-c3ccccc3)cc(-c3ccccc3)n2)cc1OC	-9.7*	-2.2	i	i	-16	i	31%*	i	i
Cc1noc(C)c1CSc1nnc2cc(C)c3ccccc3n12	i	-1	i	i	-9	/	/	/	/
CC1CCc2c(sc(NC(=O)c3ccccc3C(=O)O)c2C#N)C1 (stereo not given)	i	2.7	i	i	-5	i	/	/	/
COc1cccc(C2C3=C(N=c4s/c(=C\c5ccc(OCC(=O)O)cc5)c(=O)n42)c2ccccc2CC3)c1 (stereo not given)	i	0.06	i	i	0	/	i	i	i
COc1ccc(CCNC(=O)c2c([S-])n(-c3ccc(C)cc3)c3cccc[n+]23)cc1	i	0.18	i	i	-24	i	i	i	i
Cc1cc(C)cc(C(=O)Oc2cc(C)[nH]c(=O)c2[N+](=O)[O-])c1	i	-0.9	i	i	-10	i	/	/	/
COc1cc(N/N=C/c2ccc(N(C)C)cc2)ncn1	i	1.3	i	i	-10	i	/	/	/
N#Cc1ccc(-c2ccccc2)nc1SCC(=O)c1cccc(Cl)c1	-8.7*	0	i	i	-7	i	34%*	i	46%*
COC(=O)/C(=C/c1ccc2c(c1)c1ccccc1n2C)NC(=O)c1ccccc1	-8.6*	1.3	i	i	-6	i	54%*	i	38%*
CC1=CC(C)C2(COC(=O)Nc3ccccc3)COC(C)C1C2C (stereo not given)	i	-1.7	i	i	-13	i	i	i	i
CCC(NC(=O)C1(C)CC1(Br)Br)c1ccc(C)cc1 (stereo not given)	i	0.03	i	i	-10	i	/	/	/
Cc1ccc(NC(=O)NC2CCCCCCC2)cc1	i	-0.85	i	i	-6	i	/	/	/
C/C(=N\NC(=S)NCc1ccccc1)c1ccc(C#N)cc1	i	1.3	i	i	-14	i	/	/	/
Cc1occc1C(=O)N1CCCC(N2CCN(c3ccccc3F)CC2)C1 (stereo not given)	i	-0.15	i	i	-7	i	/	/	/
CC(=O)N(CCC(Cc1ccccc1)c1ccc2c(c1)OCO2)Cc1ccccc1F (stereo not given)	-16*	-0.62	6*	i	-6	i	28%*	i	i
O=C(CCCOc1ccc(Cl)cc1Cl)N1CCc2ccccc2C1	i	1.7	i	i	-1	i	i	i	i
COc1ccc(C(=O)N/N=C/c2ccc3cccc(OCc4ccccc4)c3n2)cc1	i	0.23	i	i	-3	i	/	/	/
CC(=O)N(CCC(c1ccco1)C(C)C)Cc1ccc(Cl)cc1 (stereo not given)	-9.3*	-3.2	i	i	-9	i	40%*	33%*	46%*
O=C(Cn1c(=O)n(Cc2ccco2)c(=O)c2c3c(sc21)CCCCC3)Nc1ccccc1	i	-1.4	6*	i	1	i	i	i	34%*
FC(F)Sc1ccc(NC(=S)NC2CCC(NC(=S)Nc3ccc(SC(F)F)cc3)CC2)cc1 (stereo not given)	i	1.2	i	i	-5	i	/	/	/
Cc1c(NC(=O)C(Sc2ccccc2)c2ccccc2)cccc1[N+](=O)[O-] (stereo not given)	i	0.03	i	i	-10	i	/	/	/
SMILES	KCNK9 block	Kir21 inh	KCNQ1 inh	KCNQ1 act	hERG protect	KCNK3 block	KCNK9 block conf	Kir21 sel	HEK293 Tl ctr
O=C(NCCc1ccc(Cl)cc1)C1CCC(CNc2nc(=S)[nH]c3ccccc23)CC1 (stereo not given)	i	-0.98	i	i	-13	i	/	/	/
Cc1cccc(N2CCN(C(=O)CCC(=O)N3CC(C)Oc4ccccc43)CC2)c1C (stereo not given)	i	-1	i	i	-18	i	i	i	i
COC(=O)c1cc(S(=O)(=O)N(C)C2CCCCC2)c[nH]1	i	0.22	i	i	-12	i	/	/	/
CCCCN(C(=O)c1cccc2c(=O)c(C)c(-c3ccccc3)oc12)c1ccccc1	-10*	0	i	i	-9	i	40%*	i	34%*
Cc1c(O)nc(SCC(=O)Nc2ccc3c4c(cccc24)CC3)n(-c2ccc(F)cc2)c1=O	i	-0.11	i	i	-8	i	/	/	/
Cn1c(-c2ccc3c(c2)OCO3)cnc1NCc1cccc(O)c1	i	0.33	i	i	-14	i	/	/	/
Cc1ccc(C(=O)Nc2ccccc2-c2ccccc2)cc1S(=O)(=O)Nc1cccc(C)c1C	-9.4*	-0.31	6*	i	-7	-11*	40%*	i	42%*
O=C(Nc1cc(Sc2ccccn2)cc([N+](=O)[O-])c1)c1cccc(Cl)c1	-10*	0.6	7*	i	-11	i	41%*	i	40%*
CCC(=O)N(CCC(c1ccc(C)cc1)c1ccco1)Cc1ccco1 (stereo not given)	-16*	-2.7	i	i	-12	i	68%*	i	46%*
Cc1ccc(-c2nnc(N3CCCCC3)c3ccccc23)cc1	i	0.41	i	i	-12	i	/	/	/
Cc1cc(N2CCCCC2)n2ncc(-c3ccc(Cl)cc3)c2n1	-11*	0.6	i	i	-12	i	54%*	i	36%*
O=C(NC(=S)N1CCOCC1)c1cn(-c2ccccc2)nc1-c1ccccc1	/	/	/	/	/	i	/	/	/
Cc1cccc(C)c1NC(=O)CNC(=O)c1cncc(Br)c1	i	-0.21	i	i	-5	i	/	/	/
